The results in this text go back to ChEMBL document CHEMBL3351257, “Total syntheses of parthenolide and its analogues with macrocyclic stereocontrol” (J Med Chem, 2014).

Common to all, as to assay type: functional, cell-based
Assay [1] in a line: Cytotoxicity against human SUM159 cells assessed as cell viability after 72 hrs by CCK cell proliferation assay. Conditions: SUM-159-PT. An outline of the steps:
(§1)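 Cells plated at 3,000–5,000 per well; dosing began 24 h after plating, using a rising concentration series. After 72 h, cell counting kit reagent added and incubation continued 1–4 h. Viable cells read as OD at 450 nm. Inhibition rate = (1 − OD treated/OD control) × 100%. Wells in triplicate, each compound tested three times; IC50 is the mean of three independent experiments.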

For another assay, the system named is C6. Put plainly: Cytotoxicity against rat C6 cells assessed as cell viability after 72 hrs by CCK cell proliferation assay. Conditions: C6, 72 h. The method, boiled down:
as §1

The test system of the next assay is MCF7. The assay can be described thus: Cytotoxicity against human MCF7 cells assessed as cell viability after 72 hrs by CCK cell proliferation assay. Conditions: MCF7, 72 h. An outline of the steps: as §1
Assay [2] can be described thus: Cytotoxicity against human HL60 cells assessed as cell viability after 72 hrs by CCK cell proliferation assay. Conditions: HL-60, 72 h. The method, boiled down: as §1

A word on the IC50: it is the concentration that inhibits the measured activity by half. Turning to `C=C1C(=O)O[C@H]2[C@@H]1CC/C(C)=C/CC[C@@]1(C)O[C@@H]21`, the half-inhibitory concentration (IC50) in assay [1] is 12.3 µM; in the assay with C6 it was 24 µM; in the assay with MCF7 it was 17.6 µM; in assay [2], 2.9 µM.
In the same order, the values of `C=C1C(=O)O[C@H]2[C@@H]1CC/C(C)=C\CC[C@@]1(C)O[C@@H]21` are 3.5 µM, 41.8 µM, 13 µM and 4.2 µM.
Consider `C=C1C(=O)O[C@@H]2C3O[C@]3(C)CC/C=C(\C)CC[C@@H]12` (stereo partly specified), for which the concentration for half-maximal inhibition (IC50) in assay [1] was found to be 10.3 µM; in the assay with C6, 6.6 µM; in the assay on MCF7, 6.9 µM; in assay [2], 2.5 µM.
For `C=C1C(=O)O[C@H]2[C@H]1CC/C(C)=C\CC[C@@]1(C)O[C@@H]21`, the IC50 in assay [1] amounted to 7.7 µM; with C6, 3.9 µM; in the assay with MCF7, 5.9 µM; in assay [2] it was 1.2 µM.
